In article PMC9178606 (ACS Omega, 2022):
Each block holds one molecule with its values, some of them ahead of it.

What was measured:
[1] = target: T1, α-amylase (Homo sapiens, UniProt P04746); experiment: In vitro α-amylase inhibitory activity; assay type: biochemical
T1 sequence (P04746 16-511): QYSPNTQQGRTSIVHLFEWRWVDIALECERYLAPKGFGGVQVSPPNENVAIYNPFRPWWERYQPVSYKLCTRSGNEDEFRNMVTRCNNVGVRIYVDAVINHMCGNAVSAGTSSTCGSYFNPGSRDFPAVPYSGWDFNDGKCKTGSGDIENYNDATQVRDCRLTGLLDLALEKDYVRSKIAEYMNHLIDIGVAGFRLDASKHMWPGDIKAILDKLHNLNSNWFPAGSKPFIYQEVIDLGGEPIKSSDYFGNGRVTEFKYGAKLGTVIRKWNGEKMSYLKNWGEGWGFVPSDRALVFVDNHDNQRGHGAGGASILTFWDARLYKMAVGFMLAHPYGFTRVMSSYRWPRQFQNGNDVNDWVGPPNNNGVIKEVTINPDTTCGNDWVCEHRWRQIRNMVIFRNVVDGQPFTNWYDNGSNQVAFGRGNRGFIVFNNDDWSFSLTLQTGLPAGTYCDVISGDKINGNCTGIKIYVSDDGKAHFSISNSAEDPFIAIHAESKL
In short: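 Labtest amylase substrate (diluted 1:1 in water) added; first read at 620 nm after 8 min. Final read after another 5 min at 37 °C. Inhibition calculated from the change between initial and final absorbance relative to control; IC50 from standard curve.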

[2] = target: collagenase; experiment: Anti-proteases assay; assay type: biochemical; settings: mean of two determinations ± SD
In short: (§1)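 Enzyme preincubated with test compound (5−75 μg/mL) for 15 min at 37 °C, then 1% casein substrate added for 30 min at 37 °C. Reaction stopped with 5% trichloroacetic acid and centrifuged (12,000 rpm, 15 min). Filtrate absorbance read at 280 nm. Percent inhibition taken against control; IC50 from standard curve. Protease inhibitor cocktail was the positive control.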

[3] = target: T2, hsPLA2-G-X (Homo sapiens, UniProt O15496); experiment: Anti-phospholipases colorimetric assay, hsPLA2-G-X; assay type: biochemical
T2 sequence (O15496 43-165): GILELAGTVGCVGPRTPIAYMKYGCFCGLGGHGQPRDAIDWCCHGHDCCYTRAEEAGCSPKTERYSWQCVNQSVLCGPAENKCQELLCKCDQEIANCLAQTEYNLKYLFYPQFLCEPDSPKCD
In short: (§2)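 Test compound solutions (5−50 μg/mL) mixed with hsPLA2 solution (20 μg/mL, stock) and held 20 min at room temperature. Substrate added: 3.5 mM lecithin, 10 mM CaCl2, 3 mM sodium taurodeoxycholate, 100 mM NaCl, 0.055 mM phenol red, pH 7.6. Hydrolysis followed at 558 nm for 5 min. Percent inhibition taken against a no-compound control; IC50 from standard calibration curves.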

[4] = test system: LoVo cells; experiment: Cytotoxicity assay; assay type: cell-based; settings: Homo sapiens, 24 h; for viability at 200 µg/mL: read-out: % of Viable cells, LoVo cell line of CRC; for IC50: read-out: IC50 LoVo cell line of CRC
In short: (§3)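 Cells exposed 24 h at 37 °C in 5% CO2 to test compound (final 25, 50, 75, 100, 200, 400 μg/mL) in DMEM with 10% FBS. Lactate dehydrogenase released into supernatant measured by end-point assay, OD 550 nm. Viability expressed as percent of medium-only control; 0.1% Triton X-100 was the positive control. Single-point viability at 200 μg/mL, mean ± SD (n = 2). IC50 from viability-versus-concentration plot.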

[5] = target: xanthine oxidoreductase (Bos taurus, UniProt P80457); experiment: In vitro xanthine oxidoreductase inhibitory activity; assay type: biochemical
Sequence of xanthine oxidoreductase (P80457 2-1332 limits assumed): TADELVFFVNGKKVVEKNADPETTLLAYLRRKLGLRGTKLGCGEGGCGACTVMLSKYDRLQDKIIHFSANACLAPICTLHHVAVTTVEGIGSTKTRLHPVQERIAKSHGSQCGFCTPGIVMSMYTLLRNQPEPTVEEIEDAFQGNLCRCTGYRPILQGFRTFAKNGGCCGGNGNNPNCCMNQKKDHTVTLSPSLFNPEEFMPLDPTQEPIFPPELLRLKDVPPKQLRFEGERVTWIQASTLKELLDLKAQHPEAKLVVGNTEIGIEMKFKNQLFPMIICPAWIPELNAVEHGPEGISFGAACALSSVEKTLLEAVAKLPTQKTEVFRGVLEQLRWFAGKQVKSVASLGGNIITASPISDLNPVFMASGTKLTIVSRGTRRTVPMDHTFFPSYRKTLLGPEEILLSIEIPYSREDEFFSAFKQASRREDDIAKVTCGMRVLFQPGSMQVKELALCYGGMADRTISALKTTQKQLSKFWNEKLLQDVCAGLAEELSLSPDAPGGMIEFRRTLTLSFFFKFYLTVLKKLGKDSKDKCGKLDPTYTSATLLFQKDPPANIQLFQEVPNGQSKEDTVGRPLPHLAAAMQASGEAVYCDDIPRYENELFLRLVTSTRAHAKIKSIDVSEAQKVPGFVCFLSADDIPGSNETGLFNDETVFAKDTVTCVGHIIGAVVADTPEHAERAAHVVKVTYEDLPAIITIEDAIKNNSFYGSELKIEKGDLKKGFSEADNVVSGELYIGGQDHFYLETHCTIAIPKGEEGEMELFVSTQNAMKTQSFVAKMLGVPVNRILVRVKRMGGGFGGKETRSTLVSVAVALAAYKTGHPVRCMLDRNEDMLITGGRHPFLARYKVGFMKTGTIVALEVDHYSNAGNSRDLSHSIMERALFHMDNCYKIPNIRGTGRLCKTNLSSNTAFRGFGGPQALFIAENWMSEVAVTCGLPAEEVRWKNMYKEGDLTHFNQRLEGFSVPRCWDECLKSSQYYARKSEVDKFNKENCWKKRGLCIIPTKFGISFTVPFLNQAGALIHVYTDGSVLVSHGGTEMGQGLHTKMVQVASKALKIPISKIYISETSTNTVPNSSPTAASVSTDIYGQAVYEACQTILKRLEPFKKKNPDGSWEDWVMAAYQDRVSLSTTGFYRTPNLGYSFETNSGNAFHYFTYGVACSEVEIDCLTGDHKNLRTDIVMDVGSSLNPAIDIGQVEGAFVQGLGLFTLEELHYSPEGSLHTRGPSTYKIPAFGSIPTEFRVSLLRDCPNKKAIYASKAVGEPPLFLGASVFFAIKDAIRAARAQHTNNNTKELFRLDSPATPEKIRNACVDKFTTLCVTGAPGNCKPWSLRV

[6] = target: α-glucosidase (Saccharomyces cerevisiae, UniProt P53341); experiment: In vitro α-glucosidase inhibitory activity; assay type: biochemical, Saccharomyces cereviseae
Sequence of α-glucosidase (P53341 whole entry): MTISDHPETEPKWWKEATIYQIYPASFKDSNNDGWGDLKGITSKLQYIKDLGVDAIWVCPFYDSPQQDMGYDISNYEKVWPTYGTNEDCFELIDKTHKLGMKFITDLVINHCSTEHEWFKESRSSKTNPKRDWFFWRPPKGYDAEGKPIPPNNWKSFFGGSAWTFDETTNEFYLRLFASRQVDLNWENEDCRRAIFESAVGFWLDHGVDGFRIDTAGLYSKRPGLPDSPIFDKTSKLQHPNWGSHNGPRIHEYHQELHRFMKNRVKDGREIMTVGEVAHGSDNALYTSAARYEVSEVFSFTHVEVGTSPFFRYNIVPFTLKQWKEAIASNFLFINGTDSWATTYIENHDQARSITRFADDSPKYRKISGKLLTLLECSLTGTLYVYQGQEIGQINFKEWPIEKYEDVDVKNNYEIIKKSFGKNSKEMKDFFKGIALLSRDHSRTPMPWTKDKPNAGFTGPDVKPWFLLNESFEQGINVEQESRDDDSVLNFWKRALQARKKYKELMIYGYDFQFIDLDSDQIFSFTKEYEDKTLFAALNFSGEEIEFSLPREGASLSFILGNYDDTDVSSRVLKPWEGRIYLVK

[7] = target: cathepsin-B (Homo sapiens, UniProt P07858); experiment: Anti-proteases assay; assay type: biochemical
In short: as §1

[8] = target: T3, hsPLA2-G-V (Homo sapiens, UniProt P39877); experiment: Anti-phospholipases colorimetric assay, hsPLA2-G-V; assay type: biochemical
T3 sequence (P39877 21-138): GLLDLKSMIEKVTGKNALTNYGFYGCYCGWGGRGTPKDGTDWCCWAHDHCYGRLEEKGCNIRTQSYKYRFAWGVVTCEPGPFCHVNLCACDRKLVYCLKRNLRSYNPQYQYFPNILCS
In short: as §2

[9] = test system: HCT-116 cells; experiment: Cytotoxicity assay; assay type: cell-based; settings: Homo sapiens, HCT-116, 24 h, read-out: IC50 HCT-116 cell line of CRC
In short: as §3

[10] = target: T4, hsPLA2-G-IIA (Homo sapiens, UniProt P14555); experiment: Anti-phospholipases colorimetric assay, hsPLA2-G-IIA; assay type: biochemical
T4 sequence (P14555 21-144): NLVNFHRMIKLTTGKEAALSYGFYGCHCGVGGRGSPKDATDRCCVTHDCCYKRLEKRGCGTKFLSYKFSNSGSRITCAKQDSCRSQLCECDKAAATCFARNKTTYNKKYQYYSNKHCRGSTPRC

[11] = target: T5, trypsin (Bos taurus, UniProt P00760); experiment: Anti-proteases assay; assay type: biochemical
T5 sequence (P00760 24-246): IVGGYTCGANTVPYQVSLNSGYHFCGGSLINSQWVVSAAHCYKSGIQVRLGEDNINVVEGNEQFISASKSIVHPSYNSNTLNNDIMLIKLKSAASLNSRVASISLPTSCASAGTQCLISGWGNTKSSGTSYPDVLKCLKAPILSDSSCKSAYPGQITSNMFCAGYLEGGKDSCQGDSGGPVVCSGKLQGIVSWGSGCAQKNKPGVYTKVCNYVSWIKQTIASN
In short: as §1

[12] = target: thrombin (Homo sapiens, UniProt P00734); experiment: Anti-proteases assay; assay type: biochemical

SMILES: COc1cc(/C=N/n2c(C)nc3ccc(C)cc3c2=O)cc([N+](=O)[O-])c1O [Compound 3d, (E)-3-[(4-Hydroxy-3-methoxy-5-nitrobenzylidene)amino]-2,6-dimethylquinazolin-4(3H)-one]
mean IC50 against Collagenase [2]: 57.83 ± 2.69 µg/mL
IC50 [1]: 375 ± 11.5 µM
IC50 [3]: 21.4 ± 2.31 µM
viability at 200 µg/mL [4]: 90.5 ± 3.54%

SMILES: Cc1nc2ccc(Cl)cc2c(=O)n1NC(=O)CCl [Compound 7b, 2-Chloro-N-(6-chloro-2-methyl-4-oxo-4H-quinazolin-3-yl)acetamide]
IC50 [10]: 127 ± 2.12 µM
IC50 [7]: 31.5 µM

SMILES: Cc1nc2ccc(Cl)cc2c(=O)n1NC1=NC(=O)CS1 [Compound 8, 6-Chloro-2-methyl-3-(4-oxo-4,5-dihydrothiazol-2-ylamino)-3H-quinazolin-4-one]
IC50 [11]: 1.78 µM
IC50 [12]: 0.729 µM
viability at 200 µg/mL [4]: 13.5 ± 0.71%
IC50 [4]: 319 ± 11.4 µM
IC50 [9]: 449 ± 11.5 µM

SMILES: O=c1c2ccccc2[nH]c(=S)n1-c1ccccc1 [Compound 9, 2-Mercapto-3-phenyl-3H-quinazolin-4-one]
IC50 [8]: 151 ± 2.12 µM

SMILES: Cc1nc2ccccc2c(=O)n1NC(=O)CSc1nc2ccccc2c(=O)n1-c1ccccc1 [Compound 10, N-(2-Methyl-4-oxo-4H-quinazolin-3-yl)-2-(4-oxo-3-phenyl-3,4-dihydroquinazolin-2-ylsulfanyl)acetamide]
IC50 [10]: 13.8 ± 2.12 µM
IC50 [8]: 14.7 ± 0.42 µM
viability at 200 µg/mL [4]: 22 ± 1.41%
IC50 [4]: 273 ± 9.04 µM
IC50 [9]: 230 ± 9.04 µM

SMILES: COc1cc(NCC(=O)Nn2c(C)nc3ccc(Cl)cc3c2=O)cc(OC)c1OC [Compound 12, N-(6-Chloro-2-methyl-4-oxo-4H-quinazolin-3-yl)-2-(3,4,5-trimethoxyphenylamino)acetamide]
IC50 [1]: 401 ± 6.36 µM

SMILES: O=c1c(O)c(-c2ccc(O)c(O)c2)oc2cc(O)cc(O)c12 [Quercetin, quercetin, reference compound]
IC50 [1]: 407 ± 2.83 µM

Second part, led by results:

IC50 [1]: 264 ± 11 µM
SMILES: Cc1nc2ccc(Br)cc2c(=O)n1/N=C/c1ccc(C(=O)O)cc1 [Compound 3b, (E)-4-[(6-Bromo-2-methyl-4-oxo-4H-quinazolin-3-ylimino)methyl]benzoic acid]

IC50 [1]: 310 ± 10 µM
IC50 [5]: 7.34 ± 0.33 µM
IC50 [6]: 12.4 ± 0.83 µM
IC50 [7]: 132 µM
SMILES: COc1ccc2cc(/C=N/n3c(C)nc4ccc(Br)cc4c3=O)ccc2c1 [Compound 3f, (E)-6-Bromo-3-[((6-methoxynaphthalen-2-yl)methylene)amino]-2-methylquinazolin-4(3H)-one]
viability at 200 µg/mL [4]: 58 ± 4.24%

IC50 [3]: 14.5 ± 0.92 µM
IC50 [8]: 22.3 ± 0.92 µM
SMILES: COc1cc(/C=N/n2c(C)nc3ccc(Br)cc3c2=O)ccc1O [Compound 3g, (E)-6-Bromo-3-[(4-hydroxy-3-methoxybenzylidene)amino]-2-methyl-3H-quinazolin-4-one]
viability at 200 µg/mL [4]: 16.8 ± 0.35%
IC50 [4]: 206 ± 7.29 µM
IC50 [9]: 285 ± 9.11 µM

IC50 [1]: 358 ± 4.95 µM
IC50 [6]: 13.7 ± 1.41 µM
SMILES: COc1cc(/C=N/n2c(C)nc3ccc(Br)cc3c2=O)ccc1OCc1ccc(Cl)cc1 [Compound 5, (E)-6-Bromo-3-{[4-(4-chlorobenzyloxy)-3-methoxybenzylidene]amino}-2-methyl-3H-quinazolin-4-one]
